This is an account of results in article PMC5548968 (Clinical cancer research : an official journal of the …, 2016).

In one assay the test system is phospho-PLCγ2(Y759). The assay can be described thus: NSG primary CLL xenograft model, pPLCγ2 in CLL cells from spleen. It counts as in vivo, NSG mice. The conditions noted are these: drinking water 0.3 or 0.16mg/mL, three weeks. An outline of the steps: (§1)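 Human CLL patient MNCs were Ficoll-isolated and viably frozen. They were transferred at 1 × 10^8 cells/mouse into busulfan-primed NSG mice. Drinking-water dosing (0.3 or 0.16mg/mL; 0.06mg/mL in select experiments) started day −1, with vehicle controls. After 3 weeks, splenocytes were sieved, ACK-lysed, fixed (4% paraformaldehyde), permeabilised (90% methanol) and stained for pPLCγ2(Y759), pERK(T202/Y204) or Ki-67 against isotype controls. Mice were averaged per patient and compared by paired t-test.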

Assay [1] concerns phospho-BTK(Y223). The assay can be described thus: in vitro phospho-flow in CLL patient MNCs, phospho-BTK. Type of assay: cell-based, human. The conditions noted are these: 1μM, one hour.
Assay [2] concerns human CLL cells. The assay can be described thus: NSG primary CLL xenograft model, circulating CLL cell count per μL blood. Type of assay: in vivo, NSG mice. The conditions noted are these: drinking water, three weeks, whole blood. An outline of the steps: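 Whole blood came from CLL-engrafted NSG mice after 3 weeks of treated or vehicle drinking water started at busulfan priming (day −1). Absolute human CLL cells (CD45+/CD19+/CD5+) per μL were counted by flow cytometry with counting beads. Values are averages of 2–5 mice per donor patient, compared by paired t-test.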

The next assay concerns phospho-p65(S529). Nature of the assay: in vitro phospho-flow in CLL patient MNCs, phospho-NF-κB p65. It counts as cell-based, human. The conditions noted are these: 1μM, one hour. An outline of the steps: (§2)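 Primary CLL patient MNCs (n=5 patients) were treated in culture with or without 1μM test compound for 1 hour. Cells were fixed in 4% paraformaldehyde, permeabilised in 90% methanol and stained for phospho-PLCγ2(Y759), phospho-S6(S235/236) or phospho-p65(S529) with isotype controls. Flow cytometry gave the percent of CLL cells positive for each readout.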

Another assay relates to ERBB4. The conditions noted are these: read-out: concentration inhibiting ERBB4; biochemical kinase assays; cited from earlier work.
Assay [3] deals with phospho-S6(S235/236). The assay can be described thus: in vitro phospho-flow in CLL patient MNCs, phospho-S6. It counts as cell-based, human. The following applies: 1μM, one hour. The method in brief: as §2
The test system of assay [4] is BCR stimulation by anti-IgM (CD69) in CLL patient MNCs. Type of assay: cell-based, human. The following applies: 1μM pretreatment 3 hours, anti-IgM 18 h.
The next assay relates to BTK. The conditions noted are these: read-out: IC50 BTK; as previously reported; cited from earlier work.
For the next assay, the target named is T1, ITK (Homo sapiens, UniProt Q08881).
T1 sequence (Q08881 1-620): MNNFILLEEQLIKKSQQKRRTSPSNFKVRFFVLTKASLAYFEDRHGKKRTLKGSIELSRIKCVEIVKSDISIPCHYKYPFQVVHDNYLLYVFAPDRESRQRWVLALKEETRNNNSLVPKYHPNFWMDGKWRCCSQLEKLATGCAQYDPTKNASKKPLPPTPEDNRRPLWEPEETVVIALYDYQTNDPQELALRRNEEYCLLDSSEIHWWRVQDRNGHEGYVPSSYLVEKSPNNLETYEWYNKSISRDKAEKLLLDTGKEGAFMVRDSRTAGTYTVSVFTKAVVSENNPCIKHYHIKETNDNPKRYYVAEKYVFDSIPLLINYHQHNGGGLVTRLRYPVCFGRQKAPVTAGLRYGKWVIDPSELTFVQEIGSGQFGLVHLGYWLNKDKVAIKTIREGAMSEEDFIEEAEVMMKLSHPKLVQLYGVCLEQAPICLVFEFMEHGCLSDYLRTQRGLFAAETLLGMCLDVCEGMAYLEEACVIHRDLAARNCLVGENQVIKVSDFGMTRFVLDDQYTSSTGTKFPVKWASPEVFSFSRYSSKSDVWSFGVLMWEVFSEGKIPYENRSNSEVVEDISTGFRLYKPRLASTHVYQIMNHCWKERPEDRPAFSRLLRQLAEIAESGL
Nature of the assay: DiscoverRx KINOMEscan competition binding assay, ITK. The conditions noted are these: 1μM compound.

The subject of the next assay is TEC. The conditions noted are these: read-out: concentration inhibiting TEC; biochemical kinase assays; cited from earlier work.
Assay [5] has as its system human CLL cells. The assay can be described thus: NSG primary CLL xenograft model, tumor burden in the spleen. Type of assay: in vivo, NSG mice. The following applies: drinking water, three weeks. An outline of the steps:
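Spleen tumour burden in NSG mice engrafted with 1 × 10^8 primary CLL MNCs after busulfan priming. Mice got treated or vehicle drinking water from day −1 for 3 weeks. Homogenised, sieved, ACK-lysed splenocytes were surface-stained (CD45, CD19, CD3, CD5) and analysed by flow cytometry. Burden is the percentage of CLL cells among human CD45+ cells. Per-patient averages were compared by paired t-test.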

The subject of another assay is phospho-PLCγ2(Y1217). It counts as in vivo, C57BL/6 mice. The following applies: 0.16mg/mL drinking water, one or four weeks, ex vivo anti-IgM. An outline of the steps: (§3)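 C57BL/6 recipients received 1 × 10^7 Eμ-TCL1 leukemic cells. Drinking water with 0.16mg/mL test compound or vehicle began once blood CD5+/CD19+ cells reached ≥10%. After 1 or 4 weeks, splenocytes were stimulated ex vivo with anti-IgM. Cells were stained for B220, CD3, pPLCγ2(Y1217) (n=7/group) or pS6(S235/236) (n=14/group). Median fluorescence was read in B220+CD3− cells as % change versus vehicle, by normalised unpaired t-test.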

The test system of assay [6] is 395 wild-type human kinases. Nature of the assay: DiscoverRx KINOMEscan ATP site dependent competition binding assay, kinase panel. The following applies: 1μM compound.
In assay [7] the test system is BCR signaling (CD69 expression). Type of assay: in vivo, C57BL/6 mice. The conditions noted are these: for effective dose (CD69 expression): oral gavage 0.1 to 30mg/kg, splenocytes 3 hours after dose, anti-IgM 18 h. The method in brief: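 Female C57BL/6 mice (5/group/dose) were gavaged with vehicle or test compound at 0.1–30mg/kg. Splenocytes were taken 3 hours later and stimulated with goat anti-mouse IgM at 10μg/mL for 18 hours (37°C, 5% CO2). After Fc blocking, cells were stained for CD19 and CD69, with 7-AAD to exclude dead cells. CD69 on >5,000 gated CD19+ cells per sample was measured by flow cytometry.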

Assay [8] relates to phospho-BTK(Y223). Type of assay: in vivo, C57BL/6 mice. The conditions noted are these: 0.16mg/mL drinking water, one or four weeks, ex vivo anti-IgM.
The subject of assay [9] is human CLL cells. The assay can be described thus: NSG primary CLL xenograft model, CLL cell proliferation. Type of assay: in vivo, NSG mice. The conditions noted are these: drinking water, three weeks, spleen. An outline of the steps:
as §1

The subject of the next assay is phospho-ERK(T202/Y204). The assay can be described thus: NSG primary CLL xenograft model, pERK in CLL cells from spleen. Type of assay: in vivo, NSG mice. The following applies: drinking water 0.3 or 0.16mg/mL, three weeks. An outline of the steps:
as §1

The target in the next assay is murine BTK (Mus musculus, UniProt P35991). The assay can be described thus: BTK occupancy probe ELISA, TCL1 adoptive transfer model splenocytes. Type of assay: in vivo. The conditions noted are these: 0.16mg/mL drinking water, one or four weeks.
Chain of murine BTK (P35991 whole entry): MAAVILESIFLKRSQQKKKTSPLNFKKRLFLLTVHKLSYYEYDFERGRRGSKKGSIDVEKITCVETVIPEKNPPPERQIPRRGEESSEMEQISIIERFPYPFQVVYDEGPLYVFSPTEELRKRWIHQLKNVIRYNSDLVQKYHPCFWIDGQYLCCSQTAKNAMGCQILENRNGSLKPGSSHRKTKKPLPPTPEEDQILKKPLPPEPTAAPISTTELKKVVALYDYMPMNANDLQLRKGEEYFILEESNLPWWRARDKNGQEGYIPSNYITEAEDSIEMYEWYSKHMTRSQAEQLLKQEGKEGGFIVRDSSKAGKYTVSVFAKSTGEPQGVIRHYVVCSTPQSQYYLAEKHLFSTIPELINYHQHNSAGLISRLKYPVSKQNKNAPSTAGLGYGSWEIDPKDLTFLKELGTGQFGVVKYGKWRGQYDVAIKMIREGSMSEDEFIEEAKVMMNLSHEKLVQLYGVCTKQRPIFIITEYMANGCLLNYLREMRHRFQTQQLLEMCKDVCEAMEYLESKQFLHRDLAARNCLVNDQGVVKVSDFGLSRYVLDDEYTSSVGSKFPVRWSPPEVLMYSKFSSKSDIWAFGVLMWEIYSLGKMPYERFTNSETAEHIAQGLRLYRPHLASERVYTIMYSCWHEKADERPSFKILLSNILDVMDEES
Assay [10] relates to phospho-S6(S235/236). It counts as in vivo, C57BL/6 mice. The conditions noted are these: 0.16mg/mL drinking water, one or four weeks, ex vivo anti-IgM. An outline of the steps: as §3
The subject of assay [11] is kinases containing a conserved cysteine residue that aligns with the Cys481 in BTK. The following applies: cited from earlier work.

For `CC#CC(=O)N1CCC[C@H]1c1nc(-c2ccc(C(=O)Nc3ccccn3)cc2)c2c(N)nccn12` [acalabrutinib, Acalabrutinib], the figures for the “median change in phosphorylation of PLCγ2 vs vehicle” value with phospho-PLCγ2(Y759) and with phospho-PLCγ2(Y1217) were −68% and −22%, respectively. For the same compound, the “median change in MFI of pBTK (autophosphorylation site)” value in the assay with phospho-BTK(Y223) [1] is on record as −15%. In addition, the “median change in CLL cells per μL of blood vs vehicle” value with human CLL cells [2] is “+0.76%”. Also, the “median change in phosphorylation of NF-κB (p65)” value in the assay with phospho-p65(S529) was −26%. For the same compound, the IC50 with ERBB4 was […]; in the assay on BTK it was 5.1 nM; with TEC, […]. Moreover, in the assay on phospho-S6(S235/236) [3], the “median change in phosphorylation of S6” value is −20%. Also, in assay [4], the “prevention of BCR stimulation by anti-IgM (CD69)” value is recorded as “significantly prevented BCR stimulation”. Also, the “inhibition of ITK” value at ITK is “not significantly inhibited”. Also, the “median change in human CLL cells in the murine spleen (tumor burden) vs vehicle” value with human CLL cells [5] is on record as −33%. Besides, the “binding across kinase panel” value in assay [6] is on record as “Minimal binding outside of BTK”. The “effective dose (CD69 expression)” value in assay [7] turned out to be 1.3 mg/kg. Further, in assay [7] (oral, 1mg/kg and 3mg/kg), the “inhibition of BCR signaling (CD69 expression) compared with ibrutinib” value was “significantly more than ibrutinib”. The “median change in auto-phosphorylation of BTK vs vehicle” value in the assay on phospho-BTK(Y223) [8] is given as −31%. Moreover, in the assay with human CLL cells [9], the “median change in Ki67 (CLL cell proliferation) vs vehicle” value is given as −50%. Besides, in the assay with phospho-ERK(T202/Y204), the “median change in phosphorylation of ERK vs vehicle” value is reported as −79%. For the same compound, the “drug occupancy of murine BTK” value at murine BTK is recorded as at least 90%. Further, the “median change in pS6 induction vs vehicle” value with phospho-S6(S235/236) [10] is listed as −35%.

Take `C=CC(=O)N1CCC[C@@H](n2nc(-c3ccc(Oc4ccccc4)cc3)c3c(N)ncnc32)C1` [ibrutinib, reference compound]: the IC50 in the assay on BTK is 1.5 nM. For the same compound, the “IC50 values for all ten kinases with the conserved cysteine” value in assay [11] was “low nanomolar range”. Further, in assay [7], the “effective dose (CD69 expression)” value was 2.9 mg/kg.
